Test results: ChEMBL document CHEMBL1821568, “Conjugates of 3α-methoxyserrat-14-en-21β-ol (PJ-1) and 3β-methoxyserrat-14-en-21β-ol (PJ-2) as cancer chemopreventive agents” (Eur J Med Chem, 2011)

Assays:
Raji [1] = assay: Inhibition of TPA-induced EBV-early antigen activation in human Raji cells assessed as EA activation at 1000 molar ratio after 48 hrs relative to control; type: cell-based; design: scale not given: the % may be the effect or the level left; details: human gammaherpesvirus 4
In short: (§1)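 Raji cells (non-producer sub-line, spontaneous EA under 0.1%) at 1×10^6/mL, incubated 37 °C for 48 h with n-butyric acid (4 mmol), TPA (32 pmol in DMSO) and compound in DMSO. Dose expressed as mol ratio to TPA (1000, 500, 100, 10). EA-positive cells were detected by indirect immunofluorescence with NPC patient serum, at least 500 cells counted. Assays were run in triplicate. Results are relative to butyrate+TPA control (100%). IC50 given in nM.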

Raji [2] = assay: Inhibition of TPA-induced EBV-early antigen activation in human Raji cells assessed as EA activation at 500 molar ratio after 48 hrs relative to control; type: cell-based; design: scale not given: the % may be the effect or the level left; details: human gammaherpesvirus 4; in short: as §1
Raji [3] = assay: Inhibition of TPA-induced EBV-early antigen activation in human Raji cells assessed as EA activation at 100 molar ratio after 48 hrs relative to control; type: cell-based; details: human gammaherpesvirus 4; in short: as §1
Raji [4] = assay: Inhibition of TPA-induced EBV-early antigen activation in human Raji cells assessed as EA activation at 10 molar ratio after 48 hrs relative to control; type: cell-based; design: scale not given: the % may be the effect or the level left; details: human gammaherpesvirus 4; in short: as §1
[5] = Cytotoxicity against human Raji cells carrying EBV genome assessed as cell viability at 1000 molar ratio by trypan blue staining method; type: cell-based; details: read-out: Activity
In short: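 Raji cells (EBV genome-carrying, in RPMI-1640 with 10% FBS) at 1×10^6/mL, incubated 48 h at 37 °C with n-butyric acid (4 mmol), TPA (32 pmol) and test compound in DMSO. Viability scored by Trypan Blue staining. Molar ratio means mol of compound per mol of TPA (32 pmol).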

[6] = Inhibition of TPA-induced EBV-early antigen activation in human Raji cells assessed as EA activation after 48 hrs; type: cell-based, human gammaherpesvirus 4; in short: as §1
Mus musculus [7] = assay: Inhibition of DMBA-induced and TPA-promoted carcinogenesis in ICR mouse assessed as reduction of mouse bearing papillomas at 85 nmol administered 1 hr before TPA treatment measured after 10 to 15 weeks; type: functional
In short: (§2)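 Female SPF ICR mice, 6 weeks old, 15 per group, backs shaved. Initiation was one topical dose of DMBA (390 nmol) in acetone 0.1 mL. Promotion was TPA (1.7 nmol) twice weekly, with compound given topically at 85 nmol. Papilloma incidence and papillomas per mouse were followed to week 20, and tumor length and width were recorded. Significance was set at P<0.05 versus the DMBA/TPA control.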

Mus musculus [8] = assay: Inhibition of DMBA-induced and TPA-promoted carcinogenesis in ICR mouse assessed as reduction of mouse bearing papillomas at 85 nmol administered 1 hr before TPA treatment measured after 20 weeks; type: functional; in short: as §2
Mus musculus [9] = assay: Inhibition of DMBA-induced and TPA-promoted carcinogenesis in ICR mouse assessed as reduction of mouse bearing papillomas length at 85 nmol administered 1 hr before TPA treatment measured after 20 weeks; type: functional; in short: as §2
Mus musculus [10] = assay: Inhibition of DMBA-induced and TPA-promoted carcinogenesis in ICR mouse assessed as reduction of mouse bearing papillomas width at 85 nmol administered 1 hr before TPA treatment measured after 20 weeks; type: functional; in short: as §2
Mus musculus [11] = species on record: Mus musculus; assay: Toxicity in ICR mouse assessed as change in body weight at 85 nmol; type: organism-based; details: in vivo
Mus musculus [12] = species on record: Mus musculus; assay: Toxicity in ICR mouse assessed as lesional damage at 85 nmol; type: organism-based; details: in vivo
Mus musculus [13] = assay: Toxicity in ICR mouse assessed as edema at 85 nmol; type: organism-based; details: in vivo
Mus musculus [14] = species on record: Mus musculus; assay: Toxicity in ICR mouse assessed as erosion at 85 nmol; type: organism-based; details: in vivo
Mus musculus [15] = species on record: Mus musculus; assay: Toxicity in ICR mouse assessed as ulcer at 85 nmol; type: organism-based; details: in vivo

CO[C@@H]1CC[C@@]2(C)[C@@H](CC[C@@]3(C)CC4=CC[C@H]5C(C)(C)[C@H](OC(=O)CC(C)(C)C(=O)O)CC[C@]5(C)[C@H]4CC[C@@H]32)C1(C)C
Activity (Raji [1]): 0% | Activity (Raji [2]): 29.7% | EA activation relative to control (Raji [3]): 67.5% | Activity (Raji [4]): 91.5% | viability at 1000 molar ratio [5]: 60% | IC50 [6]: 251 nM | inhibition (INH) (Mus musculus [7]): 13.3% | inhibition (INH) (Mus musculus [8]): 80% | Activity (Mus musculus [9]): 16 mm | Activity (Mus musculus [10]): 14 mm | Activity (Mus musculus [11]): Non-toxic | Activity (Mus musculus [12]): Non-toxic | Activity (Mus musculus [13]): Non-toxic | Activity (Mus musculus [14]): Non-toxic | Activity (Mus musculus [15]): Non-toxic

CO[C@@H]1CC[C@@]2(C)[C@@H](CC[C@@]3(C)CC4=CC[C@H]5C(C)(C)[C@H](OC(=O)CCC(=O)Oc6ccc(-c7coc8cc(O)cc(O)c8c7=O)cc6)CC[C@]5(C)[C@H]4CC[C@@H]32)C1(C)C
Activity (Raji [1]): 12.2% | Activity (Raji [2]): 45.9% | EA activation relative to control (Raji [3]): 81% | Activity (Raji [4]): 100% | viability at 1000 molar ratio [5]: 60% | IC50 [6]: 458 nM

CO[C@@H]1CC[C@@]2(C)[C@@H](CC[C@@]3(C)CC4=CC[C@H]5C(C)(C)[C@H](OC(=O)CCC(=O)Oc6ccc([C@@H]7CC(=O)c8c(O)cc(O)cc8O7)cc6)CC[C@]5(C)[C@H]4CC[C@@H]32)C1(C)C
Activity (Raji [1]): 14.3% | Activity (Raji [2]): 48.7% | EA activation relative to control (Raji [3]): 81% | Activity (Raji [4]): 100% | viability at 1000 molar ratio [5]: 60% | IC50 [6]: 473 nM

CC1(C)CC[C@]2(C(=O)O)CC[C@]3(C)C(=CC[C@@H]4[C@@]5(C)CC[C@H](O)C(C)(C)[C@@H]5CC[C@]43C)[C@@H]2C1 [OLEANOLIC_ACID]
Activity (Raji [1]): 12.7% | Activity (Raji [2]): 30% | EA activation relative to control (Raji [3]): 80% | Activity (Raji [4]): 100% | IC50 [6]: 449 nM

CO[C@@H]1CC[C@@]2(C)[C@@H](CC[C@@]3(C)CC4=CC[C@H]5C(C)(C)[C@H](OC(=O)CCC(=O)Oc6ccc(-c7coc8cc(O)ccc8c7=O)cc6)CC[C@]5(C)[C@H]4CC[C@@H]32)C1(C)C
Activity (Raji [1]): 15.8% | Activity (Raji [2]): 50.3% | EA activation relative to control (Raji [3]): 83.4% | Activity (Raji [4]): 100% | viability at 1000 molar ratio [5]: 60% | IC50 [6]: 498 nM

CO[C@H]1CC[C@@]2(C)[C@@H](CC[C@@]3(C)CC4=CC[C@H]5C(C)(C)[C@H](OC(=O)CN6CCCCC6)CC[C@]5(C)[C@H]4CC[C@@H]32)C1(C)C
Activity (Raji [1]): 13.5% | Activity (Raji [2]): 46.3% | EA activation relative to control (Raji [3]): 82% | Activity (Raji [4]): 100% | viability at 1000 molar ratio [5]: 60% | IC50 [6]: 460 nM

CO[C@H]1CC[C@@]2(C)[C@@H](CC[C@@]3(C)CC4=CC[C@H]5C(C)(C)[C@H](OC(=O)CN)CC[C@]5(C)[C@H]4CC[C@@H]32)C1(C)C
Activity (Raji [1]): 12% | Activity (Raji [2]): 42.5% | EA activation relative to control (Raji [3]): 80.3% | Activity (Raji [4]): 100% | viability at 1000 molar ratio [5]: 60% | IC50 [6]: 449 nM

COc1c(O)cc(C(=O)O[C@@H]2CC[C@]3(C)[C@H]4CC[C@H]5[C@@](C)(CC[C@H]6C(C)(C)[C@@H](OC)CC[C@@]65C)CC4=CC[C@H]3C2(C)C)cc1O
Activity (Raji [1]): 4.7% | Activity (Raji [2]): 37.8% | EA activation relative to control (Raji [3]): 72.5% | Activity (Raji [4]): 93.4% | viability at 1000 molar ratio [5]: 60% | IC50 [6]: 375 nM

CO[C@H]1CC[C@@]2(C)[C@@H](CC[C@@]3(C)CC4=CC[C@H]5C(C)(C)[C@H](OC(=O)CCC(=O)Oc6ccc(-c7coc8cc(O)ccc8c7=O)cc6)CC[C@]5(C)[C@H]4CC[C@@H]32)C1(C)C
Activity (Raji [1]): 15% | Activity (Raji [2]): 49.4% | EA activation relative to control (Raji [3]): 82.6% | Activity (Raji [4]): 100% | viability at 1000 molar ratio [5]: 60% | IC50 [6]: 495 nM

CO[C@H]1CC[C@@]2(C)[C@@H](CC[C@@]3(C)CC4=CC[C@H]5C(C)(C)[C@H](OC(=O)c6cc(O)c(O)c(O)c6)CC[C@]5(C)[C@H]4CC[C@@H]32)C1(C)C
Activity (Raji [1]): 2.2% | Activity (Raji [2]): 36.5% | EA activation relative to control (Raji [3]): 71.3% | Activity (Raji [4]): 91.5% | viability at 1000 molar ratio [5]: 60% | IC50 [6]: 290 nM | inhibition (INH) (Mus musculus [7]): 20% | inhibition (INH) (Mus musculus [8]): 86.6% | Activity (Mus musculus [9]): 18 mm | Activity (Mus musculus [10]): 15 mm | Activity (Mus musculus [11]): Non-toxic | Activity (Mus musculus [12]): Non-toxic | Activity (Mus musculus [13]): Non-toxic | Activity (Mus musculus [14]): Non-toxic | Activity (Mus musculus [15]): Non-toxic

CO[C@H]1CC[C@@]2(C)[C@@H](CC[C@@]3(C)CC4=CC[C@H]5C(C)(C)[C@H](OC(=O)CCC(=O)O)CC[C@]5(C)[C@H]4CC[C@@H]32)C1(C)C
Activity (Raji [1]): 0% | Activity (Raji [2]): 33.6% | EA activation relative to control (Raji [3]): 69.5% | Activity (Raji [4]): 93.8% | viability at 1000 molar ratio [5]: 60% | IC50 [6]: 285 nM

CO[C@H]1CC[C@@]2(C)[C@@H](CC[C@@]3(C)CC4=CC[C@H]5C(C)(C)[C@H](OC(=O)CC(C)(C)C(=O)O)CC[C@]5(C)[C@H]4CC[C@@H]32)C1(C)C
Activity (Raji [1]): 0% | Activity (Raji [2]): 28.5% | EA activation relative to control (Raji [3]): 67% | Activity (Raji [4]): 90.3% | viability at 1000 molar ratio [5]: 60% | IC50 [6]: 248 nM

CO[C@@H]1CC[C@@]2(C)[C@@H](CC[C@@]3(C)CC4=CC[C@H]5C(C)(C)[C@H](OC(=O)CCC(=O)O)CC[C@]5(C)[C@H]4CC[C@@H]32)C1(C)C
Activity (Raji [1]): 0% | Activity (Raji [2]): 32.4% | EA activation relative to control (Raji [3]): 68.3% | Activity (Raji [4]): 92.4% | viability at 1000 molar ratio [5]: 60% | IC50 [6]: 281 nM

CO[C@H]1CC[C@@]2(C)[C@@H](CC[C@@]3(C)CC4=CC[C@H]5C(C)(C)[C@H](OC(=O)CCC(=O)Oc6ccc([C@@H]7CC(=O)c8c(O)cc(O)cc8O7)cc6)CC[C@]5(C)[C@H]4CC[C@@H]32)C1(C)C
Activity (Raji [1]): 14% | Activity (Raji [2]): 47.3% | EA activation relative to control (Raji [3]): 80% | Activity (Raji [4]): 100% | viability at 1000 molar ratio [5]: 60% | IC50 [6]: 470 nM

CO[C@H]1CC[C@@]2(C)[C@@H](CC[C@@]3(C)CC4=CC[C@H]5C(C)(C)[C@H](OC(=O)CCC(=O)Oc6ccc(-c7coc8cc(O)cc(O)c8c7=O)cc6)CC[C@]5(C)[C@H]4CC[C@@H]32)C1(C)C
Activity (Raji [1]): 12% | Activity (Raji [2]): 45.2% | EA activation relative to control (Raji [3]): 79.6% | Activity (Raji [4]): 100% | viability at 1000 molar ratio [5]: 60% | IC50 [6]: 455 nM
